14 compounds from ChEMBL document CHEMBL1155534, “Tetracyclic sulfones as potent gamma-secretase inhibitors: synthesis and structure-activity relationship studies” (Bioorg Med Chem Lett, 2010) can be followed below.

The nature of data set [1]: Plasma protein binding in human. The data set is classed as ADME, cell-free. Particulars: read-out: PPB (converted).
Data set [2] is described as follows: Inhibition of gamma secretase.
A short description of data set [3]: Inhibition of gamma-secretase-mediated cleavage of human APP expressed in HEK293 cells assessed as reduction in amyloid beta42 production. The format is cell-based.
The test system of data set [4] is Mus musculus. As to the kind of experiment: Reduction in amyloid beta 40 level in non-transgenic mouse brain at 10 mg/kg, po. The data set is classed as ADME, organism-based. Further details: dose 10 mg/kg, route oral; scale not given: the % may be the effect or the level left. Particulars: in vivo. In short, it runs like this:
(§1)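 Non-transgenic mice given 10 mg/kg orally; Aβ40 reduction expressed as percent relative to vehicle controls, mean values (n = 5).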

For the next data set, the target named is hERG (KCNH2) (Homo sapiens, UniProt Q12809). As to the kind of experiment: Inhibition of human ERG assessed as rubidium efflux at 5 ug/ml.
Data set [5] relates to Mus musculus. Put plainly: Reduction in amyloid beta 40 level in non-transgenic mouse plasma at 10 mg/kg, po. The settings on record: in vivo. Further details: dose 10 mg/kg, route oral; scale not given: the % may be the effect or the level left. The data set is classed as ADME, organism-based. An outline of the steps: as §1
A short description of data set [6]: Inhibition of gamma-secretase-mediated cleavage of human APP expressed in HEK293 cells assessed as reduction in amyloid beta40 production. The data set is classed as cell-based. An outline of the steps:
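HEK293 cells expressing human APP carrying Swedish and London mutations, in fresh medium with inhibitor for 4 h. Aβ40 in conditioned medium measured by ECL; IC50 derived.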

A short description of data set [7]: Clearance in human hepatocyte pre million cells. The data set is classed as ADME, cell-based, Liver. The settings on record: hepatocytes.

Sequence of hERG (KCNH2) (Q12809 whole entry): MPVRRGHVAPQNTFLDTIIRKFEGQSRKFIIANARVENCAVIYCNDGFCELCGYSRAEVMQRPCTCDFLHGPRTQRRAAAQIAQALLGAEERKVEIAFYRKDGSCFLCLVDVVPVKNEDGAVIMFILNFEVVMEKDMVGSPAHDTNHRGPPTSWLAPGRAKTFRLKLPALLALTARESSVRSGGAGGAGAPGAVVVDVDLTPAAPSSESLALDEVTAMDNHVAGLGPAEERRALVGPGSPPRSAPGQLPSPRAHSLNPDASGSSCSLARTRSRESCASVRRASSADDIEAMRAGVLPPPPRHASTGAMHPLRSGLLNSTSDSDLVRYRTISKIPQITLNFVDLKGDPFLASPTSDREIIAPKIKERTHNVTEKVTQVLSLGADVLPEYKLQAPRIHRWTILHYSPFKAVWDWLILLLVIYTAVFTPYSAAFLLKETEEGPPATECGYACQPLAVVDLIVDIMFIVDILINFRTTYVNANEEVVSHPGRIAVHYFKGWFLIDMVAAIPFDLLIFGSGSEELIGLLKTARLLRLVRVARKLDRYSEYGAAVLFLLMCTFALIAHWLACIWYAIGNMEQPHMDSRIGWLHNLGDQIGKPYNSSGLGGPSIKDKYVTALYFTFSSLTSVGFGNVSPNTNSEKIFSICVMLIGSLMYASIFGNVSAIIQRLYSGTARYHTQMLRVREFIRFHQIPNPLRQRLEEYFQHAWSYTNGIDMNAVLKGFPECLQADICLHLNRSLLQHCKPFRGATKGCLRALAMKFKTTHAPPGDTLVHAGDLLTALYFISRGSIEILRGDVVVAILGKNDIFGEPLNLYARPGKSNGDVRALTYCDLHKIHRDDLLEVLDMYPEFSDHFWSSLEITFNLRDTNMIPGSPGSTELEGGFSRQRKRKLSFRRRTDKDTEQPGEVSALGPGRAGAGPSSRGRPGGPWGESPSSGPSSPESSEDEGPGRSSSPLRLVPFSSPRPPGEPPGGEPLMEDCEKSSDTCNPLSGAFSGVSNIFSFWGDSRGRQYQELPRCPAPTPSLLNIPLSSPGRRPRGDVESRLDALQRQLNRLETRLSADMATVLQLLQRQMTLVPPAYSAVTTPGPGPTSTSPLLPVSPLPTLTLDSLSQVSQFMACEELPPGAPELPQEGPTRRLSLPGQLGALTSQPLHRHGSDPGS

In the case of `C[C@@H]1C[C@@H]2[C@@H](CC[C@@]3(S(=O)(=O)c4ccc(C(F)(F)F)cc4)c4c(F)ccc(F)c4OC[C@@H]23)NS1(=O)=O`, the fraction unbound in data set [1] was 0.027. Moreover, the IC50 in data set [2] is 1.6 nM; in data set [3] it was 0.5 nM; in data set [6] it was 1 nM. Moreover, the Activity stood at 57% in the data set with Mus musculus [4] and 72% in the data set with Mus musculus [5]. Moreover, on hERG (KCNH2), the inhibition at 5 ug/ml was 4%. Moreover, the hepatocyte CLint in data set [7] came out at 0.4 µL/min/1e6 cells.
Regarding `CC[C@@H]1C[C@@H]2[C@@H](CC[C@@]3(S(=O)(=O)c4ccc(C(F)(F)F)cc4)c4c(F)ccc(F)c4OC[C@@H]23)NS1(=O)=O`, the fraction unbound in data set [1] was 0.019. The 50% inhibitory concentration (IC50) was determined as 1.9 nM in data set [2], 2 nM in data set [3] and 5 nM in data set [6]. Moreover, the Activity in the data set on Mus musculus [4] came to 42%; in the data set with Mus musculus [5], 84%. The inhibition at 5 ug/ml at hERG (KCNH2) came to 10%. Further, the hepatocyte CLint in data set [7] is 0.3 µL/min/1e6 cells.
For `O=S1(=O)CC[C@@H]2[C@@H](CC[C@@]3(S(=O)(=O)c4ccc(C(F)(F)F)cc4)c4c(F)ccc(F)c4OC[C@@H]23)N1`, in data set [2], the IC50 turned out to be 30 nM.
On to `NC(=O)CC1C[C@@H]2[C@@H](CC[C@@]3(S(=O)(=O)c4ccc(C(F)(F)F)cc4)c4c(F)ccc(F)c4OC[C@@H]23)NS1(=O)=O` (stereo not given in full), for which, in data set [3], the IC50 came to 4 nM.
For `C=CCC1C[C@@H]2[C@@H](CC[C@@]3(S(=O)(=O)c4ccc(C(F)(F)F)cc4)c4c(F)ccc(F)c4OC[C@@H]23)NS1(=O)=O` (stereo not given in full), the IC50 worked out at 7.7 nM in data set [2], 2 nM in data set [3] and 7 nM in data set [6].
Consider `COCC1C[C@@H]2[C@@H](CC[C@@]3(S(=O)(=O)c4ccc(C(F)(F)F)cc4)c4c(F)ccc(F)c4OC[C@@H]23)NS1(=O)=O` (stereo not given in full), for which the IC50 in data set [2] turned out to be 9 nM; in data set [3], 8 nM; in data set [6], 7.8 nM.
In the case of `O=S1(=O)N[C@@H]2CC[C@@]3(S(=O)(=O)c4ccc(C(F)(F)F)cc4)c4c(F)ccc(F)c4OC[C@H]3[C@@H]2CC1CCN1CCOCC1` (stereo not given in full), the IC50 in data set [2] was found to be 48.4 nM.
With `CCCC1C[C@@H]2[C@@H](CC[C@@]3(S(=O)(=O)c4ccc(C(F)(F)F)cc4)c4c(F)ccc(F)c4OC[C@@H]23)NS1(=O)=O` (stereo not given in full), the IC50 in data set [2] came out at 5.5 nM; in data set [3], 1 nM; in data set [6], 3 nM.
In data set [2], `O=S1(=O)N[C@@H]2CC[C@@]3(S(=O)(=O)c4ccc(C(F)(F)F)cc4)c4c(F)ccc(F)c4OC[C@H]3[C@@H]2CC1CCN1CCCC1` (stereo not given in full) had an IC50 of 45.5 nM.
For `O=S1(=O)N[C@@H]2CC[C@@]3(S(=O)(=O)c4ccc(C(F)(F)F)cc4)c4c(F)ccc(F)c4OC[C@H]3[C@@H]2CC1CCCO` (stereo not given in full), the IC50 in data set [2] is 9.5 nM; in data set [3] it was 4.9 nM; in data set [6], 3.8 nM.
The compound `C/C=C/CC1C[C@@H]2[C@@H](CC[C@@]3(S(=O)(=O)c4ccc(C(F)(F)F)cc4)c4c(F)ccc(F)c4OC[C@@H]23)NS1(=O)=O` (stereo not given in full) had an IC50 in data set [2] of 14.6 nM.
On to `O=C(O)CC1C[C@@H]2[C@@H](CC[C@@]3(S(=O)(=O)c4ccc(C(F)(F)F)cc4)c4c(F)ccc(F)c4OC[C@@H]23)NS1(=O)=O` (stereo not given in full), for which the IC50 came to 48.3 nM in data set [2], 1200 nM in data set [3] and 930 nM in data set [6].
The matching figures for `O=C(O)CCC1C[C@@H]2[C@@H](CC[C@@]3(S(=O)(=O)c4ccc(C(F)(F)F)cc4)c4c(F)ccc(F)c4OC[C@@H]23)NS1(=O)=O` (stereo not given in full): 17 nM, 64 nM and 40.6 nM.
As for `O=S1(=O)N[C@@H]2CC[C@@]3(S(=O)(=O)c4ccc(C(F)(F)F)cc4)c4c(F)ccc(F)c4OC[C@H]3[C@@H]2CC1C/C=C/c1ccccc1` (stereo not given in full), the half-inhibitory concentration (IC50) in data set [2] was determined as 60.9 nM.
